According to article PMC5795597 (Journal of medicinal chemistry, 2017):

Experiments:
[1] = Plasma levels of 1 after single oral dose in mice; type: in vivo, mouse; settings: dose equivalent of 10 mg/kg of 1, plasma 30 min after administration
Procedure, shortened: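 Male CD-1 mice (25–30 g) got a single oral dose of 10 mg/kg parent equivalent in 50 mM HEPES-buffered saline, pH 7.4, made the same day. At 30 min, mice were killed with pentobarbital and blood taken by cardiac puncture into heparin. Plasma (200g, 15 min; stored −80 °C) was assayed by C18 LC-MS/MS, parent transition 279.986 > 203.066/247.173, losartan internal standard. Mean ± SEM, n = 3.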

[2] = In vitro plasma stability / metabolite identification; type: in vitro ADME; settings: 10 μM, 37 °C, 60 min incubation
Procedure, shortened: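 Mouse plasma was spiked at 10 μM and shaken at 37 °C. Triplicate aliquots at 0 and 60 min were quenched with 2 volumes of ice-cold acetonitrile containing 5 μM losartan, then centrifuged at 12000g for 10 min. Supernatant was diluted 1:1 with water. Parent loss and metabolites were tracked by C18 LC–ESI-TOF MS.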

[3] = Stability under GCPII enzyme assay conditions; type: physicochemical; settings: 30 m in aqueous buffer; pH 8.0
rhGCPII = rhGCPII (Homo sapiens, UniProt Q04609); assay: GCPII radioenzymatic inhibition assay with 3H-NAAG; type: biochemical; settings: relative to compound 1
rhGCPII, sequence (Q04609 whole entry): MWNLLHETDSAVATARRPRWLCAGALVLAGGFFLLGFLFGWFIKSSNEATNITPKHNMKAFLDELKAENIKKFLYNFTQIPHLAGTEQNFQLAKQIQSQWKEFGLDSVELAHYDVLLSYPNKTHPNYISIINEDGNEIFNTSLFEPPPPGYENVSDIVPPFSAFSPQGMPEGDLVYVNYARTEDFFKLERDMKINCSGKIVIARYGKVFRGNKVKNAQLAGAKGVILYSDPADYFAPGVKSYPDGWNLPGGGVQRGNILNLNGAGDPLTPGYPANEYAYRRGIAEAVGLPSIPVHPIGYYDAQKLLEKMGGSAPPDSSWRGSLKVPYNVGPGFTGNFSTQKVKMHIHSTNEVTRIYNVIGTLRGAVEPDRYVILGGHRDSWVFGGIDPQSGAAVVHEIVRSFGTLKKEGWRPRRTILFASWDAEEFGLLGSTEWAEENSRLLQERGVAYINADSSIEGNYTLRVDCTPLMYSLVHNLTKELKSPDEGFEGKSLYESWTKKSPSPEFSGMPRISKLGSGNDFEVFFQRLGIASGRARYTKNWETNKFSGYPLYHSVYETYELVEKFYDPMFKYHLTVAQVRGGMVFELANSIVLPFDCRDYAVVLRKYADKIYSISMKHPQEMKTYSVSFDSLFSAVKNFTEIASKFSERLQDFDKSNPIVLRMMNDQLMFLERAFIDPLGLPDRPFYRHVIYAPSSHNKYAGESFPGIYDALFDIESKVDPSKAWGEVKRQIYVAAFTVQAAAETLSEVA
Procedure, shortened: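 Recombinant human GCPII was started with a mix of 0.31 μM NAAG plus 15 nM 3H-NAAG (concentrations in the added mix). After 20 min, the reaction was stopped with 200 mM potassium phosphate, 50 mM EDTA and 2 mM β-mercaptoethanol, pH 7.4. Released glutamate was isolated by ion exchange and counted by scintillation. IC50 was fitted from inhibition curves.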

[4] = test system: rat chronic constriction injury model of neuropathic pain; assay: Chronic constrictive injury; type: in vivo; settings: rat CCI
Procedure, shortened: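 Male Sprague–Dawley rats (200–250 g, n = 10–15/group) received four loose chromic gut ligatures, 1 mm apart, on the sciatic nerve. From day 10 post-surgery, hind-paw withdrawal latency to a plantar thermal stimulus was read to 0.1 s (normal response within 15 s). Difference score: nonligated minus ligated. Sessions twice weekly, 3 days apart. Daily oral gavage, 1 h pre-test. Gabapentin 50/100 mg/kg po as control. Student's t-test.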

[5] = cited from earlier work

| SMILES | plasma levels of 1 following oral administration of prodrug (in words) [1] | stability / bioconversion in mouse plasma (in words) [2] | further results |
| --- | --- | --- | --- |
| CC(=O)ONC(=O)CCC(Cc1ccc(C(=O)O)cc1)C(=O)O (stereo not shown) [Compound 7, 4-(5-(Acetoxyamino)-2-carboxy-5-oxopentyl)benzoic Acid] | equal or higher | – | – |
| CCOC(=O)c1ccc(CC(CCC(=O)NOCc2ccc(OC(C)=O)cc2)C(=O)O)cc1 (stereo not shown) [Compound 23, 5-(((4-Acetoxybenzyl)oxy)amino)-2-(4-(ethoxycarbonyl)benzyl)-5-oxopentanoic Acid] | – | not converted into 1 | – |
| Cc1oc(=O)oc1CONC(=O)CCC(Cc1ccc(C(=O)O)cc1)C(=O)O (stereo not shown) [Compound 17, 4-(2-Carboxy-5-(((5-methyl-2-oxo-1,3-dioxol-4-yl)methoxy)-amino)-5-oxopentyl)benzoic Acid] | equal or higher | – | stability under GCPII enzyme assay conditions (in words) [3]: partial hydrolysis to 1; fold less potency compared to 1 (GCPII inhibition) (rhGCPII): 12 fold |
| CC(=O)Oc1ccc(CONC(=O)CCC(Cc2ccc(C(=O)O)cc2)C(=O)O)cc1 (stereo not shown) [Compound 12, 4-(5-(((4-Acetoxybenzyl)oxy)amino)-2-carboxy-5-oxopentyl)-benzoic Acid] | equal or higher | complete conversion of prodrug 12 to 1 | effect on absolute latency of the sham operated side ([4]; 4.6 mg/kg/day po): no significant effect; first day of significantly reduced thermal hyperalgesia ([4]; 12 at 4.6 mg/kg/day po (3 mg/kg equivalent of 1)): 4 days |
| NCC1(CC(=O)O)CCCCC1 [gabapentin, reference compound] | – | – | reversal of allodynia (positive control) ([4]; 100 mg/kg po daily, maintained throughout the dosing period): significantly reversed allodynia |
| CC(=O)Oc1ccc(CONC(=O)CCC(Cc2ccc(C(=O)OCOC(=O)OC(C)C)cc2)C(=O)O)cc1 (stereo not shown) [Compound 30, 5-(((4-Acetoxybenzyl)oxy)amino)-2-(4-((((isopropoxycarbonyl)-oxy)methoxy)carbonyl)benzyl)-5-oxopentanoic Acid] | – | completely hydrolyzed | – |
| O=C(CCC(Cc1ccc(C(=O)O)cc1)C(=O)O)NO (stereo not drawn) [Compound 1, 4-Carboxy-α-[3-(hydroxyamino)-3-oxopropyl]-benzenepropanoic acid] | – | completely stable | distribution to sciatic nerves (in words) [5]: good distribution to sciatic nerves |
